What was measured:
[1] = Ratio of inhibitory activities against endothelin converting enzyme-1(ECE-1) and neutral endopeptidase (NEP).
Neprilysin = Neprilysin (Homo sapiens, UniProt P08473); experiment: Inhibitory activity against neutral endopeptidase (NEP).
[2] = biological target: T1, Endothelin-converting enzyme 1 (Homo sapiens, UniProt P42892); experiment: Inhibitory activity was assessed on CHO cells expressing recombinant human Endothelin-converting enzyme 1 (ECE-1).; format: cell-based
T1 sequence (P42892 whole entry): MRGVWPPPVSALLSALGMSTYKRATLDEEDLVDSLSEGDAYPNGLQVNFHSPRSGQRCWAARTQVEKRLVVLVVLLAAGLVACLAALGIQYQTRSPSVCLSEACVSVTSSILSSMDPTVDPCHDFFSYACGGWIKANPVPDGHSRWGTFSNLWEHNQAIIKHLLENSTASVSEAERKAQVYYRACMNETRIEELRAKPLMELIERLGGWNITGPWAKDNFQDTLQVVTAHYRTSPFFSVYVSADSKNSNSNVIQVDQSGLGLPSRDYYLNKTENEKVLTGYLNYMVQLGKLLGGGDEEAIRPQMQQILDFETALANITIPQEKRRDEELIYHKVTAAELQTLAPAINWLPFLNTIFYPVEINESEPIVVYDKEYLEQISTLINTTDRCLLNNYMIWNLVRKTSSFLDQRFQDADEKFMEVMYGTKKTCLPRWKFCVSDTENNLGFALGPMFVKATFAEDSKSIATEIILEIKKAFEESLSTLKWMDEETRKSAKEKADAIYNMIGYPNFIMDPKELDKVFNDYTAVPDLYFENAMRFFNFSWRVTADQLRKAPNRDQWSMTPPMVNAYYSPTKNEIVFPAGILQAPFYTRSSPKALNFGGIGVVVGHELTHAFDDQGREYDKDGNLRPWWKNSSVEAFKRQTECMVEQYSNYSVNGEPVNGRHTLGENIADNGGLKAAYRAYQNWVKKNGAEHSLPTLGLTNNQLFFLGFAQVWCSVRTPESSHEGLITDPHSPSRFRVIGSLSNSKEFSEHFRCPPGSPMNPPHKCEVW
Summary of the method: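 Membrane preparation (10 µg protein) from CHO cells expressing human ECE-1 was preincubated with compound for 20 min at room temperature in 50 mM Tes pH 7.0 with 0.005% Triton X-100. Human big ET-1 was added to a final 0.2 µM for 2 h at 37 °C. ET-1 formed was measured by [¹²⁵I]ET-1 radioimmunoassay.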

[3] = biological target: T2, Neprilysin (Rattus norvegicus) (UniProt P07861); experiment: Inhibitory activity (10 uM) against rat neutral endopeptidase (NEP)
T2 sequence (whole entry): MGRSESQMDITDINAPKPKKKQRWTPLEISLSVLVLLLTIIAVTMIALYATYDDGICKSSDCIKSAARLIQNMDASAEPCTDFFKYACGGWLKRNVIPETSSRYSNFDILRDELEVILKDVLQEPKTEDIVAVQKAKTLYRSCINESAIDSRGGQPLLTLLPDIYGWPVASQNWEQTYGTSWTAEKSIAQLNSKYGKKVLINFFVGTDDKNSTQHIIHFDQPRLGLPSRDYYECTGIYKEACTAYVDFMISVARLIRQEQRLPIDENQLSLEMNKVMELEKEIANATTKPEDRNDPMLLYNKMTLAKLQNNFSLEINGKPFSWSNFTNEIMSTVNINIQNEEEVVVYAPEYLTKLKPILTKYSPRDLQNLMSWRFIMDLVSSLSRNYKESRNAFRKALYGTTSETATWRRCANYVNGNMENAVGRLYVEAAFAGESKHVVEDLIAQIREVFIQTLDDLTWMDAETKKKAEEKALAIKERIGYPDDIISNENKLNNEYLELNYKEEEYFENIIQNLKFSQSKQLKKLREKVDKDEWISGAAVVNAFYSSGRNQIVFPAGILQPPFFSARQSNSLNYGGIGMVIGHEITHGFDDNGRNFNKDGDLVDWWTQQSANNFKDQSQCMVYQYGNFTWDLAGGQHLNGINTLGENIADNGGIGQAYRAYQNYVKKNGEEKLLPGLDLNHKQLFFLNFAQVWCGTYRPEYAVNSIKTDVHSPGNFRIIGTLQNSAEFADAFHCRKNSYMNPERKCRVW

[4] = biological target: T3, Endothelin-converting enzyme 1 (Homo sapiens) (UniProt P42892); experiment: Inhibitory activity (1 uM) was assessed on CHO cells expressing in recombinant human Endothelin-converting enzyme 1 (ECE-1); format: cell-based
T3 sequence (whole entry): T1 sequence (P42892 whole entry)

[5] = biological target: T3, Endothelin-converting enzyme 1 (Homo sapiens); experiment: Inhibitory activity (1 uM) was assessed on CHO cells expressing in recombinant human Endothelin-converting enzyme 1 (ECE-1)

Neprilysin, sequence (P08473 whole entry): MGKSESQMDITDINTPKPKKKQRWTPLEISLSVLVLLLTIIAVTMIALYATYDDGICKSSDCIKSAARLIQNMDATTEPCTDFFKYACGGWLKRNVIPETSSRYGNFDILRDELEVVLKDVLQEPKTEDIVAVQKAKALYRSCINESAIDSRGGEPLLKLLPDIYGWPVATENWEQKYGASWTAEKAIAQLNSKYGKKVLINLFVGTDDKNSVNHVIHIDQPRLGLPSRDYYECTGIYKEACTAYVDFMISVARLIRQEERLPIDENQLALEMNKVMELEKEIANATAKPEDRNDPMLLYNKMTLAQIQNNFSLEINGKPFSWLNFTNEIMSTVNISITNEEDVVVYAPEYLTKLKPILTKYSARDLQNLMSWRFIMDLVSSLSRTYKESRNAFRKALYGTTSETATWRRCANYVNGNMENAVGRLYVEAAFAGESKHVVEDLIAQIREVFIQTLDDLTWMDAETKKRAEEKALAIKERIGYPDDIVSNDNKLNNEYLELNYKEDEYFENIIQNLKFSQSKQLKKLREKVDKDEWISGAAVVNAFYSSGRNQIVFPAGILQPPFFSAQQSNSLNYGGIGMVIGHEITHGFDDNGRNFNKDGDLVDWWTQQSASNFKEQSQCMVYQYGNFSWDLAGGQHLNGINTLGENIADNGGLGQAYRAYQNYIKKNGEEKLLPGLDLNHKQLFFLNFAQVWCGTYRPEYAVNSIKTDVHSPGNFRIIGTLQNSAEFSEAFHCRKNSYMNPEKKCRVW

Row | Structure (SMILES) | Selectivity [1] | IC50 (Neprilysin) [µM] | IC50 [2] [µM] | inhibition [3] [%] | inhibition [4] [%] | inhibition [5] [%]
1 | O=C(NCCc1c[nH]c2ccccc12)[C@H](CC#Cc1ccccc1F)NCP(=O)(O)O | 132 | 10 | 0.076 |  |  | 
2 | O=P(O)(O)C(CCc1cccc2ccccc12)N[C@@H](Cc1ccc(-c2ccccc2)cc1)c1nnn[nH]1 (some centres not stated) | 0.29 | 0.005 | 0.017 |  |  | 
3 | O=C(NCCc1ccccc1)[C@H](CC#Cc1ccc(F)cc1F)NCP(=O)(O)O |  |  | 0.11 |  |  | 
4 | O=C(O)[C@H](CC#Cc1ccccc1F)NCP(=O)(O)O | 46 | 11 | 0.24 |  |  | 
5 | O=C(NCCc1cccc2ccccc12)[C@H](CC#Cc1ccc(F)cc1F)NCP(=O)(O)O | 182 | 6.2 | 0.034 |  |  | 
6 | CC(C)C[C@H](NC(=O)[C@H](CC#Cc1ccccc1)NCP(=O)(O)O)C(=O)O | 1.9 | 0.948 | 0.51 |  |  | 
7 | CC(C)C[C@H](NC(=O)[C@H](CC#Cc1ccccc1Cl)NCP(=O)(O)O)C(=O)O |  |  | 4.3 | 38 |  | 
8 | O=C(O)CN1C(=O)[C@@H](NC(=O)[C@H](CC#Cc2ccc(F)cc2F)NCP(=O)(O)O)CCc2ccccc21 | 9 | 0.73 | 0.082 |  |  | 
9 | O=C(NCCc1ccc(-c2ccccc2)cc1)[C@H](CC#Cc1ccc(F)cc1F)NCP(=O)(O)O | 89 | 2.5 | 0.028 |  |  | 
10 | O=C(O)[C@H](Cc1ccc(-c2ccccc2)cc1)NC(=O)[C@H](CC#Cc1ccccc1F)NCP(=O)(O)O | 19 | 0.25 | 0.013 |  |  | 
11 | O=C(NCCc1ccc(Br)cc1)[C@H](CC#Cc1ccc(F)cc1F)NCP(=O)(O)O | 20 | 0.86 | 0.043 |  |  | 
12 | O=P(O)(O)CN[C@@H](CC#Cc1ccccc1F)c1nnn[nH]1 | 0.1 | 0.014 | 0.15 |  |  | 
13 | O=C(NCCCCc1ccccc1)[C@H](CC#Cc1ccccc1F)NCP(=O)(O)O |  |  |  |  | 0 | 
14 | O=C(O)[C@H](Cc1ccc2ccccc2c1)NC(=O)[C@H](CC#Cc1ccccc1F)NCP(=O)(O)O | 52 | 1.3 | 0.025 |  |  | 
15 | O=C(NCc1ccccc1)[C@H](CC#Cc1ccccc1F)NCP(=O)(O)O | 220 | 55 | 0.25 |  |  | 
16 | O=C(O)[C@H](Cc1ccccc1)NC(=O)[C@H](CC#Cc1ccccc1F)NCP(=O)(O)O | 21 | 1.2 | 0.056 |  |  | 
17 | COc1ccccc1C#CC[C@H](NCP(=O)(O)O)c1nn[nH]n1 |  |  |  |  | 0 | 
18 | CN(CCc1ccccc1)C(=O)[C@H](CC#Cc1ccccc1F)NCP(=O)(O)O |  |  |  |  | 3 | 
19 | CC(C)C[C@H](NC(=O)[C@H](CC#Cc1cccc(F)c1)NCP(=O)(O)O)C(=O)O |  |  | 0.4 |  |  | 
20 | CSCC[C@H](NC(=O)[C@H](CC#Cc1ccccc1F)NCP(=O)(O)O)C(=O)O | 18 | 4.06 | 0.23 |  |  | 
21 | O=C(O)[C@H](CC1CCCCC1)NC(=O)[C@H](CC#Cc1ccc(F)cc1F)NCP(=O)(O)O | 148 | 2.07 | 0.014 |  |  | 

Row | Structure (SMILES) | Selectivity [1] | IC50 (Neprilysin) [µM] | IC50 [2] [µM] | inhibition [3] [%] | inhibition [4] [%] | inhibition [5] [%]
22 | CC(C)[C@H](NC(=O)[C@H](CC#Cc1ccccc1F)NCP(=O)(O)O)C(=O)O | 57 | 6.3 | 0.11 |  |  | 
23 | CC(C)C[C@H](NC(=O)[C@H](CC#Cc1ccc(F)cc1F)NCP(=O)(O)O)C(=O)O | 131 | 6.7 | 0.051 |  |  | 
24 | CC(C)C[C@H](NC(=O)[C@H](CC#Cc1ccccc1F)NCP(=O)(O)O)C(=O)O |  |  | 0.12 |  |  | 
25 | O=C(NCCc1ccc(-c2ccccc2)cc1)[C@H](CCCc1ccccc1F)NCP(=O)(O)O |  |  |  |  | 8 | 
26 | O=P(O)(O)CN[C@@H](CC#Cc1ccccc1)c1nn[nH]n1 | 0.3 | 0.17 | 0.59 |  |  | 
27 | Cc1ccc(C#CC[C@H](NCP(=O)(O)O)c2nn[nH]n2)cc1 |  |  |  |  | 45 | 
28 | O=C(NCCc1ccccn1)[C@H](CC#Cc1ccc(F)cc1F)NCP(=O)(O)O | 32 | 10 | 0.31 |  |  | 
29 | COc1ccc(CCNC(=O)[C@H](CC#Cc2ccc(F)cc2F)NCP(=O)(O)O)cc1OC |  |  | 0.16 | 21 |  | 
30 | O=C(NCCc1cccc2ccccc12)[C@H](CC#Cc1ccccc1F)NCP(=O)(O)O | 82 | 10.7 | 0.13 |  |  | 
31 | O=C(O)[C@H](CC#Cc1ccc(F)cc1F)NCP(=O)(O)O | 153 | 26 | 0.17 |  |  | 
32 | O=C(NCCCc1ccccc1)[C@H](CC#Cc1ccc(F)cc1F)NCP(=O)(O)O |  |  | 0.15 |  |  | 
33 | O=C(NCCc1ccc(Br)cc1)[C@H](CC#Cc1ccccc1F)NCP(=O)(O)O | 364 | 40 | 0.11 |  |  | 
34 | O=C(NCCc1c[nH]c2ccccc12)[C@H](CC#Cc1ccc(F)cc1F)NCP(=O)(O)O | 87 | 9.7 | 0.111 |  |  | 
35 | O=C(NCCc1ccc(-c2ccccc2)cc1)[C@H](CC#Cc1ccccc1F)NCP(=O)(O)O | 197 | 6.5 | 0.033 |  |  | 
36 | CC(C)C[C@H](NC(=O)[C@H](CC#Cc1ccc(F)cc1F)NCP(=O)(O)O)C(=O)N[C@@H](C)C(=O)O | 725 | 5.8 | 0.008 |  |  | 
37 | O=C(O)[C@H](CC#Cc1ccccc1F)NC(=O)[C@H](CC#Cc1ccccc1F)NCP(=O)(O)O | 225 | 6.3 | 0.028 |  |  | 
38 | O=C(NCCc1ccccc1)[C@H](CC#Cc1ccccc1F)NCP(=O)(O)O | 83 | 19 | 0.23 |  |  | 
39 | O=C(NCCc1ccc2ccccc2c1)[C@H](CC#Cc1ccc(F)cc1F)NCP(=O)(O)O | 132 | 7 | 0.053 |  |  | 
40 | CC(C)CCNC(=O)[C@H](CC#Cc1ccc(F)cc1F)NCP(=O)(O)O | 164 | 23 | 0.14 |  |  | 
41 | COc1ccccc1C#CC[C@H](NCP(=O)(O)O)C(=O)N[C@@H](CC(C)C)C(=O)O |  |  |  | 12 |  | 0

— ChEMBL document CHEMBL1131381, “Design and synthesis of potent, selective inhibitors of endothelin-converting enzyme” (J Med Chem, 1998)
